Measurements as given in ChEMBL document CHEMBL3244092, “Synthesis of episilon-rhodomycinone glycosides” (1977).
The source made the active and inactive calls. The rule behind the calls is not given here.

Each compound was assayed on P388 (assay: Antitumor activity against mouse P388 cells allografted in CDF mouse assessed as tumor growth inhibition at 32 to 128 mg/kg/day relative to control).
Type: functional
Outline: (§1)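 P388 lymphatic leukemia carried in CDF mice, with compound given as a daily dose in mg/kg/day. Activity was read out as T/C, treated versus control. Route, vehicle and schedule length are not given.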

| Compound | T/C [%] |
| --- | --- |
| CC[C@@]1(O)C[C@H](O[C@H]2C[C@H](OC(C)=O)[C@H](OC(C)=O)CO2)c2c(O)c3c(c(O)c2[C@H]1C(=O)OC)C(=O)c1cccc(O)c1C3=O | 110 |

Each compound was assayed on P388 (assay: Antitumor activity against mouse P388 cells allografted in CDF mouse assessed as tumor growth inhibition at 18 mg/kg/day relative to control).
Type: functional
Outline: as §1

| Compound | T/C [%] |
| --- | --- |
| CC[C@@]1(O)C[C@H](O[C@H]2C[C@H](O)[C@H](O)[C@H](C)O2)c2c(O)c3c(c(O)c2[C@H]1C(=O)OC)C(=O)c1cccc(O)c1C3=O | 109 |

These compounds were tested on P388 (assay: Antitumor activity against mouse P388 cells allografted in CDF mouse assessed as tumor growth inhibition at 13 mg/kg/day relative to control).
Type: functional
Outline: as §1

| Compound | T/C [%] |
| --- | --- |
| CC[C@@]1(O)C[C@H](O[C@H]2C[C@H](O)[C@H](O)CO2)c2c(O)c3c(c(O)c2[C@H]1C(=O)OC)C(=O)c1cccc(O)c1C3=O | 115 |

Each compound was assayed on Enterobacteria phage lambda (assay: Induction of lambda phage production in streptomycin-dependent lysogenic Escherichia coli W1709(lambda) assessed as ratio of plaques in treated culture to control).
Type: functional

| Compound | Activity |
| --- | --- |
| CC[C@@]1(O)C[C@H](O[C@@H]2O[C@H](COC(C)=O)[C@@H](OC(C)=O)[C@H](OC(C)=O)[C@H]2OC(C)=O)c2c(O)c3c(c(O)c2[C@H]1C(=O)OC)C(=O)c1cccc(O)c1C3=O | inactive |
| CC[C@@]1(O)C[C@H](O[C@@H]2O[C@@H](C)[C@@H](OC(C)=O)[C@@H](OC(C)=O)[C@@H]2OC(C)=O)c2c(O)c3c(c(O)c2[C@H]1C(=O)OC)C(=O)c1cccc(O)c1C3=O | inactive |
| CC[C@@]1(O)C[C@H](O[C@H]2C[C@H](OC(C)=O)[C@@H](OC(C)=O)[C@H](C)O2)c2c(O)c3c(c(O)c2[C@H]1C(=O)OC)C(=O)c1cccc(O)c1C3=O | inactive |
| CC[C@@]1(O)C[C@H](O[C@H]2C[C@H](O)[C@@H](CO)O2)c2c(O)c3c(c(O)c2[C@H]1C(=O)OC)C(=O)c1cccc(O)c1C3=O | inactive |
| CC[C@@]1(O)C[C@H](O[C@@H]2O[C@H](COCc3ccccc3)[C@@H](OCc3ccccc3)[C@@H]2OCc2ccccc2)c2c(O)c3c(c(O)c2[C@H]1C(=O)OC)C(=O)c1cccc(O)c1C3=O | inactive |
| CC[C@@]1(O)C[C@H](O[C@H]2C[C@H](OC(=O)c3ccc([N+](=O)[O-])cc3)[C@@H](COC(=O)c3ccc([N+](=O)[O-])cc3)O2)c2c(O)c3c(c(O)c2[C@H]1C(=O)OC)C(=O)c1cccc(O)c1C3=O | inactive |
| CC[C@@]1(O)C[C@H](O[C@@H]2O[C@H](CO)[C@@H](O)[C@H](O)[C@H]2O)c2c(O)c3c(c(O)c2[C@H]1C(=O)OC)C(=O)c1cccc(O)c1C3=O | inactive |
| CC[C@@]1(O)C[C@H](O[C@@H]2OC[C@H](OC(C)=O)[C@@H](OC(C)=O)[C@H]2OC(C)=O)c2c(O)c3c(c(O)c2[C@H]1C(=O)OC)C(=O)c1cccc(O)c1C3=O | inactive |
| CC[C@@]1(O)C[C@H](O[C@@H]2O[C@H](CO)[C@@H](O)[C@H]2O)c2c(O)c3c(c(O)c2[C@H]1C(=O)OC)C(=O)c1cccc(O)c1C3=O | inactive |
| CC[C@@]1(O)C[C@H](O[C@@H]2OC[C@H](O)[C@H](O)[C@H]2O)c2c(O)c3c(c(O)c2[C@H]1C(=O)OC)C(=O)c1cccc(O)c1C3=O | inactive |
| CC[C@@]1(O)C[C@H](O[C@H]2C[C@H](O)[C@H](O)CO2)c2c(O)c3c(c(O)c2[C@H]1C(=O)OC)C(=O)c1cccc(O)c1C3=O | inactive |
| CC[C@@]1(O)C[C@H](O[C@@H]2O[C@@H](CO)[C@@H](O)[C@H]2O)c2c(O)c3c(c(O)c2[C@H]1C(=O)OC)C(=O)c1cccc(O)c1C3=O | inactive |
| CC[C@@]1(O)C[C@H](O[C@H]2C[C@H](OC(C)=O)[C@H](OC(C)=O)CO2)c2c(O)c3c(c(O)c2[C@H]1C(=O)OC)C(=O)c1cccc(O)c1C3=O | inactive |
| CC[C@@]1(O)C[C@H](O[C@@H]2OC[C@@H](OC(C)=O)[C@@H](OC(C)=O)[C@@H]2OC(C)=O)c2c(O)c3c(c(O)c2[C@H]1C(=O)OC)C(=O)c1cccc(O)c1C3=O | inactive |
| CC[C@@]1(O)C[C@H](O[C@@H]2OC[C@@H](OC(C)=O)[C@H](OC(C)=O)[C@H]2OC(C)=O)c2c(O)c3c(c(O)c2[C@H]1C(=O)OC)C(=O)c1cccc(O)c1C3=O | inactive |
| CC[C@@]1(O)C[C@H](O[C@@H]2OC[C@H](OC(C)=O)[C@H](OC(C)=O)[C@H]2OC(C)=O)c2c(O)c3c(c(O)c2[C@H]1C(=O)OC)C(=O)c1cccc(O)c1C3=O | inactive |
| CC[C@@]1(O)C[C@H](O[C@H]2C[C@H](O)[C@H](O)[C@H](C)O2)c2c(O)c3c(c(O)c2[C@H]1C(=O)OC)C(=O)c1cccc(O)c1C3=O | inactive |
| CC[C@@]1(O)C[C@H](O[C@@H]2O[C@H](COC(=O)c3ccc([N+](=O)[O-])cc3)[C@H](OC(=O)c3ccc([N+](=O)[O-])cc3)[C@H]2OC(=O)c2ccc([N+](=O)[O-])cc2)c2c(O)c3c(c(O)c2[C@H]1C(=O)OC)C(=O)c1cccc(O)c1C3=O | inactive |
| CC[C@@]1(O)C[C@H](O[C@H]2C[C@H](O)[C@@H](O)[C@H](C)O2)c2c(O)c3c(c(O)c2[C@H]1C(=O)OC)C(=O)c1cccc(O)c1C3=O | inactive |
| CC[C@@]1(O)C[C@H](O[C@@H]2OC[C@@H](OC(C)=O)[C@@H](OC(C)=O)[C@H]2OC(C)=O)c2c(O)c3c(c(O)c2[C@H]1C(=O)OC)C(=O)c1cccc(O)c1C3=O | inactive |
| CC[C@@]1(O)C[C@H](O[C@@H]2O[C@@H](C)[C@H](OC(C)=O)[C@@H](OC(C)=O)[C@H]2OC(C)=O)c2c(O)c3c(c(O)c2[C@H]1C(=O)OC)C(=O)c1cccc(O)c1C3=O | inactive |
| CC[C@@]1(O)C[C@H](O[C@@H]2O[C@@H](COC(=O)c3ccccc3)[C@@H](OC(=O)c3ccccc3)[C@H]2OC(=O)c2ccccc2)c2c(O)c3c(c(O)c2[C@H]1C(=O)OC)C(=O)c1cccc(O)c1C3=O | inactive |
| CC[C@@]1(O)C[C@H](O[C@H]2C[C@H](OC(C)=O)[C@H](OC(C)=O)[C@H](C)O2)c2c(O)c3c(c(O)c2[C@H]1C(=O)OC)C(=O)c1cccc(O)c1C3=O | inactive |
| CC[C@@]1(O)C[C@H](O[C@@H]2O[C@H](COC(=O)c3ccccc3)[C@@H](OC(=O)c3ccccc3)[C@H]2OC(=O)c2ccccc2)c2c(O)c3c(c(O)c2[C@H]1C(=O)OC)C(=O)c1cccc(O)c1C3=O | inactive |
| CC[C@@]1(O)C[C@H](O[C@@H]2O[C@@H](C)[C@@H](O)[C@@H](O)[C@@H]2O)c2c(O)c3c(c(O)c2[C@H]1C(=O)OC)C(=O)c1cccc(O)c1C3=O | inactive |
| CC[C@@]1(O)C[C@H](O[C@@H]2O[C@H](CO)[C@H](O)[C@H]2O)c2c(O)c3c(c(O)c2[C@H]1C(=O)OC)C(=O)c1cccc(O)c1C3=O | inactive |

The compounds below were run on P388 (assay: Antitumor activity against mouse P388 cells allografted in CDF mouse assessed as tumor growth inhibition at 64 mg/kg/day relative to control).
Type: functional
Outline: as §1

| Compound | T/C [%] |
| --- | --- |
| CC[C@@]1(O)C[C@H](O[C@H]2C[C@H](OC(C)=O)[C@H](OC(C)=O)CO2)c2c(O)c3c(c(O)c2[C@H]1C(=O)OC)C(=O)c1cccc(O)c1C3=O | 125 |

These compounds were tested on Bacillus subtilis (assay: Antibacterial activity against Bacillus subtilis).
Type: functional, organism-based

| Compound | Activity |
| --- | --- |
| CC[C@@]1(O)C[C@H](O[C@H]2C[C@H](OC(C)=O)[C@H](OC(C)=O)CO2)c2c(O)c3c(c(O)c2[C@H]1C(=O)OC)C(=O)c1cccc(O)c1C3=O | Active |
